Data taken from PMC2740628 (Colloids and surfaces. B, Biointerfaces, 2009).
Where two headings read alike, the source gives them in different places.

What was measured:
human erythrocytes = conditions: cited from earlier work
[1] = DPH steady-state fluorescence anisotropy, membrane partitioning; type: physicochemical; conditions: for Membrane partition coefficient K (DPPC bilayers / aqueous phase): calculated with equation 2 from the depression of Tm, surfactant 0-20 μM; for Effect on phase transition temperature Tm of DPPC (in words): surfactant 0 to 20 μM, DPH-labelled DPPC vesicles
Method in brief: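 DPPC large unilamellar vesicles were made with DPH at a lipid:DPH molar ratio of 500:1 and surfactant at 0–20 μM, mixed in chloroform and dried. They were hydrated in water above 50 °C for 1 h and extruded 15 times at 50 °C. Anisotropy was read at λex 350/λem 452 nm while cooling from 50 °C to 20 °C at 0.2 °C/min. Tm was taken from anisotropy-temperature plots and K from the Tm shift (ΔHm 31.38 kJ·mol-1). Run in triplicate.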

[2] = test system: B16F10 mouse melanoma cell line; experiment: MTT-based cytotoxicity test; type: cell-based; conditions: for Cytotoxicity (in words): B16F10, 24 h, 1 μM to 250 μM; for EC50: read-out: Cytotoxicity EC50, B16F10, 24 h exposure, MTT, range 1 μM to 250 μM
Method in brief: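 B16F10 cells were grown in D-MEM with 10% FCS, antibiotics and glutamine at 37 °C, 5% CO2. Cells were seeded at 2.5–3.0 × 10^4/mL and grown for 16–24 h. Compounds were added from DMSO/PBS (DMSO below 1% final) at 1–250 μM for 24 h, with octylthioglucoside as positive control. MTT was applied for 3 h, formazan was dissolved with SDS (pH 5.5) and read at 540 nm the next day. EC50 came from dose-response curves, run in triplicate.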

Rabbit red blood cells [3] = experiment: Haemolytic activity test; type: cell-based; conditions: for Haemolytic activity (in words): 7 μM to 3.3 mM; for EC50: 2 h, 37 °C
Method in brief: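 Rabbit erythrocytes (2% in PBS) were tested in PBS alone or in PBS with 20% fetal bovine serum. Compounds were dissolved in DMSO, then PBS (DMSO at most 5% final) and tested from 7 μM to 3.3 mM. After 2 h at 37 °C, cells were pelleted at 700g for 10 min. Released haemoglobin was read at 540 nm. The value reported is the lowest concentration giving 50% haemolysis.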

B16 melanoma cell line = conditions: 48 h exposure; cited from earlier work
B16F10 cells = conditions: cited from earlier work
Rabbit red blood cells [4] = conditions: at 3.3 mM (highest concentration), data reported previously ref 15; cited from earlier work
[5] = read-out: Haemolytic activity EC50 20 % serum, rabbit red blood cells, PBS containing 20% fetal bovine serum
[6] = read-out: Haemolytic activity EC50 without serum, rabbit red blood cells 2% in PBS, without serum
[7] = at 3.3 mM (highest concentration), without serum

SMILES | EC50 [2] [µM] | EC50 (Rabbit red blood cells [3]; [5]) [µM] | EC50 (Rabbit red blood cells [3]; [6]) [µM] | also measured
CCCCCCCCCCCCO[C@@H]1O[C@H](CO)[C@@H](O[C@H]2O[C@H](CO)[C@@H](O)[C@H](O)[C@H]2O)[C@H](O)[C@H]1O [C12 maltopyranoside] |  |  |  | Lowest concentration causing lysis of human erythrocytes (human erythrocytes): 58 µM
CCCCCCCCCCCCCCCCO[C@@H]1O[C@H](CO)[C@@H](O)[C@H](O)[C@H]1O [β-13d, hexadecyl β-D-glucopyranoside] |  |  |  | Membrane partition coefficient K (DPPC bilayers / aqueous phase) [1]: 2.78×10^5; Effect on phase transition temperature Tm of DPPC (in words) [1]: decreased linearly over the entire concentration range investigated
CCCCCCCCCCCCCCCCCCCO[C@H]1O[C@H](CO)[C@@H](O)[C@H](O)[C@H]1O [α-13g, nonadecyl α-D-glucopyranoside] | > 250 | > 3300 | > 3300 | Cytotoxicity (in words) [2]: did not show a cytotoxic effect; Haemolytic activity (in words) (Rabbit red blood cells [3]; rabbit red blood cells): not haemolytic
OC[C@H]1O[C@@H](OCCC(F)(F)C(F)(F)C(F)(F)C(F)(F)C(F)(F)C(F)(F)C(F)(F)C(F)(F)C(F)(F)C(F)(F)F)[C@H](O)[C@@H](O)[C@@H]1O [3,3,4,4,5,5,6,6,7,7,8,8,9,9,10,10,11,11,12,12,12-heneicosafluoro-dodecyl-β-D-glucopyranoside] |  |  |  | Toxicity at 50 μM (in words) (B16 melanoma cell line): nontoxic
CCCCCCCCCCCCCCCCO[C@@H]1O[C@H](CO)[C@H](O)[C@H](O)[C@H]1O [β-15b, hexadecyl β-D-galactopyranoside] | > 250 | > 3300 | > 3300 | Membrane partition coefficient K (DPPC bilayers / aqueous phase) [1]: 5.15×10^5; Effect on phase transition temperature Tm of DPPC (in words) [1]: linear decrease in Tm up to a surfactant concentration of 7 μM and an approximately constant Tm at concentrations ≥ 10 μM; Haemolysis, percentage in parentheses after >3.3 mM, without serum (Rabbit red blood cells [3]; [7]): 40%
CCCCCCCCCCCCCCCCO[C@@H]1O[C@H](CO)[C@@H](O[C@H]2O[C@H](CO)[C@@H](O)[C@H](O)[C@H]2O)[C@H](O)[C@H]1O [β-17b] | 67 | 150 | 30 | Haemolytic activity (in words) (Rabbit red blood cells [3]; rabbit red blood cells): most haemolytic compound under investigation
CCCCCCCCCCCCCCCCCO[C@H]1O[C@H](CO)[C@@H](O)[C@H](O)[C@H]1O [α-13e] | 37 | > 3300 | > 3300 | Haemolysis, percentage in parentheses after >3.3 mM, without serum (Rabbit red blood cells [3]; [7]): 25%
CCCCCCCCCCCCCCO[C@H]1O[C@H](CO)[C@@H](O)[C@H](O)[C@H]1O [α-13b] | 53 | > 3300 | 2500 | Haemolysis, percentage in parentheses after >3.3 mM, 20 % serum (Rabbit red blood cells [3]; at 3.3 mM (highest concentration), 20 % serum): 30%
CCCCCCCO[C@@H]1O[C@H](CO)[C@H](O)[C@H](O)[C@H]1O [β-15a] | > 250 | > 3300 | > 3300 | 
CCCCCCCCCCCCCCCCO[C@H]1O[C@H](CO)[C@@H](O)[C@H](O)[C@H]1O [α-13d] | 70 | > 3300 | > 3300 | Haemolysis, percentage in parentheses after >3.3 mM, without serum (Rabbit red blood cells [3]; [7]): 20%
CCCCCCCO[C@@H]1O[C@H](CO)[C@@H](O)[C@H](O)[C@H]1O [β-13a, Heptyl-β-D-glucopyranoside] | > 250 | > 3300 | > 3300 | Membrane partition coefficient K (DPPC bilayers / aqueous phase) [1]: 4.61×10^4; Effect on phase transition temperature Tm of DPPC (in words) [1]: decreased the phase transition temperature of DPPC only slightly; Cytotoxicity (in words) [2]: insignificant; Haemolytic activity (in words) (Rabbit red blood cells [3]; rabbit red blood cells): essentially nonhaemolytic
CCCCCCCCS[C@@H]1O[C@H](CO)[C@@H](O)[C@H](O)[C@H]1O [OTG, Octylthioglucoside, reference compound] | > 250 | 3000 | 500 | 
CCCCCCCCCCCCCCCCCO[C@@H]1O[C@H](CO)[C@@H](O)[C@H](O)[C@H]1O [β-13e] |  |  |  | Apoptosis (in words) (B16F10 cells): induced apoptosis; Haemolysis, percentage in parentheses after >3.3 mM, 20 % serum (Rabbit red blood cells [4]): 5%
OCC1OC(OCCC(F)(F)C(F)(F)C(F)(F)C(F)(F)C(F)(F)C(F)(F)C(F)(F)C(F)(F)C(F)(F)C(F)(F)F)C(O)C(O)C1O [corresponding β-D-galactopyranoside] |  |  |  | Toxicity at 50 μM (in words) (B16 melanoma cell line): displayed some toxicity
